The source of these data is ChEMBL document CHEMBL1130198, “Inhibition of tubulin polymerization by 5,6-dihydroindolo[2,1-alpha]isoquinoline derivatives” (J Med Chem, 1997).

As usually defined, the IC50 is the concentration that gives 50% inhibition. The term inhibition denotes the drop in the measured response relative to a control, in per cent. High values mean a strong effect, low ones a weak effect.

Assay [1] concerns MDA-MB-231. The assay can be described thus: Inhibition of the growth of MDA-MB 231 human breast cancer cells. The class given is functional, cell-based.
A further assay relates to MCF7. Description: Inhibition of estrogen receptor positive MCF-7 human breast cancer cell proliferation. It is filed as functional, cell-based. In outline:
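MCF-7 cells in EMEM with 10% FCS; treatment medium contains dextran-charcoal-treated FCS; exposure ca. 8 days; glutaraldehyde fixation, crystal violet staining, optical density read at 578 nm.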

For assay [2], the target named is T1, Tubulin (Bos taurus, UniProt Q6B856+Q862L2+Q862F3). Description: Inhibition of tubulin polymerization using isolated calf brain at 37 degrees C. The class given is functional.
Assay [3] concerns the target T1, Tubulin. Description: Inhibition of tubulin polymerization using isolated calf brain. It is filed as functional. In outline:
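Twice-cycled, MAP-containing calf brain microtubules depolymerized in PEMG buffer (0.8 M glutamate, pH 6.6-6.7) at 0 °C; compound in DMSO, preincubated 15 min at 37 °C, chilled, GTP added; turbidity at 350 nm over 20 min after shift from 2 to 37 °C.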

The next assay concerns the target Tubulin (Bos taurus) (UniProt Q6B856+Q862L2+Q862F3). Description: Inhibition of colchicine binding to tubulin. The class given is functional. Particulars: concentration not given here. The method, boiled down: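 Calf brain tubulin (prepared as for polymerization) diluted 1:10 in ice-cold PEM buffer (PIPES, EGTA, MgSO4, pH 6.6-6.7); 1 µM [3H]colchicine with 10 µM inhibitor, DMSO vehicle, 30 min at 37 °C; GTP added on ice, filtered through DEAE-cellulose, washed; tubulin-bound radioactivity by scintillation counting, tubulin-free mixtures as background. Mean of two independent experiments.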

Assay [4] deals with Tubulin alpha chain (Bos taurus) (UniProt P81947). Description: Inhibition of colchicine binding to tubulin. The conditions noted are these: concentration not given here.
Tubulin alpha chain (Bos taurus), sequence (P81947 whole entry, looked up): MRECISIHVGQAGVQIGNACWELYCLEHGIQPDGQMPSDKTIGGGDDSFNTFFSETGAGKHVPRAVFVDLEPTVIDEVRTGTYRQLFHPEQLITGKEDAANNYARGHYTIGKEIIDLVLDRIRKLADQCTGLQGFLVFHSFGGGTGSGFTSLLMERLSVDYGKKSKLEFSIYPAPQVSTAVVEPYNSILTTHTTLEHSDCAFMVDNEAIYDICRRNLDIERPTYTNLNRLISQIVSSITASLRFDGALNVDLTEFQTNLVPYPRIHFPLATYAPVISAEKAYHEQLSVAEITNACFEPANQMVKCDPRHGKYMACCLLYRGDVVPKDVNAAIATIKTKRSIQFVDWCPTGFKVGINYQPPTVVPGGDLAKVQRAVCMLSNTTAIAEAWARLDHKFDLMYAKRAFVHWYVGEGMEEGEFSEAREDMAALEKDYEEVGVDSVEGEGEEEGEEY
Assay [5] concerns MDA-MB-231. The assay can be described thus: Inhibition of estrogen receptor negative MDA-MB 231 breast cancer cell proliferation. The conditions noted are these: Homo sapiens. It is filed as functional, cell-based. In outline: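 MDA-MB 231 cells (hormone-independent) in McCoy-5a with 5% FCS, grown 2–3 days in 96-well plates at 37 °C, 5% CO2, then medium with test compound (DMF stock; 0.1% DMF controls) for about 4 days; glutaraldehyde fixation, 0.02% crystal violet staining, ethanol extraction, OD 578 nm versus initial density. IC50 from two independent experiments.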

For assay [6], the target named is T1, Tubulin. Description: Inhibition of tubulin polymerization using isolated calf brain at 26 degrees C. The class given is functional.
The subject of assay [7] is MDA-MB-231. Description: Inhibition of estrogen receptor negative MDA-MB 231 breast cancer cell proliferation at 10 uM. It is filed as functional, cell-based. The conditions noted are these: Homo sapiens. In outline: (§1)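 MDA-MB 231 cells grown in McCoy-5a with L-glutamine, gentamycin, NaHCO3 and 5% FCS, 5% CO2, 37 °C. Cells were seeded in 96-well plates and grown 2–3 days, then given medium containing compound; controls had 0.1% DMF. After about 4 days, cells were fixed with 1% glutaric dialdehyde, stained with 0.02% crystal violet, extracted with 70% EtOH, and OD578 was read against initial density.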

In assay [8] the test system is MDA-MB-231. Description: Inhibition of estrogen receptor negative MDA-MB 231 breast cancer cell proliferation at 1 uM. The class given is functional, cell-based. Particulars: Homo sapiens. In outline:
as §1

Some results are limits rather than exact numbers.

In the case of `CCC1Cc2cc(O)ccc2-c2c(C=O)c3ccc(O)cc3n21` (stereo unspecified), the figures for the IC50 with MDA-MB-231 [1] and in the assay on MCF7 were 2.8 µM and 2.5 µM, respectively.
As for `CCCCC1Cc2cc(OC)ccc2-c2c(CNC)c3ccc(OC)cc3n21` (stereo unspecified), it took 2.1 µM to reach half-maximal inhibition in the assay on MDA-MB-231 [1] (IC50).
Same read-out and setting: next, `CCCCC1Cc2cc(OC)ccc2-c2c(/C=N/Cc3ccccc3)c3ccc(OC)cc3n21` (stereo unspecified): 5.7 µM.
For `CCCCC1Cc2cc(O)ccc2-c2c(C=O)c3cc(O)ccc3n21` (stereo unspecified), the half-maximal inhibitory concentration (IC50) at Tubulin [2] was determined as 19 µM; in the assay on MDA-MB-231 [1], 0.2 µM; in the assay on MCF7, 0.65 µM.
The compound `CCCCC1Cc2cc(OC)ccc2-c2c(C#N)c3cc(OC)c(OC)cc3n21` (stereo unspecified) yielded an IC50 in the assay on MDA-MB-231 [1] of 2.7 µM.
Take `CCCCC1Cc2cc(O)ccc2-c2c(C=O)c3ccc(O)cc3n21` (single isomer, unassigned; (-)) [listing 1 of 2 here]: the half-maximal inhibitory concentration (IC50) against Tubulin [3] was over 60 µM.
For the compound `CC[C@]1(O)C[C@@H]2CN(CCc3c([nH]c4ccccc34)[C@@](C(=O)OC)(c3cc4c(cc3OC)N(C)[C@H]3[C@@](O)(C(=O)OC)[C@H](OC(C)=O)[C@]5(CC)C=CCN6CC[C@]43[C@@H]65)C2)C1` [VINBLASTINE], the IC50 in the assay with MDA-MB-231 [1] was determined as 0.011 µM.
Regarding `CCCCC1Cc2cc(O)ccc2-c2c(C=O)c3ccc(O)cc3n21` (single isomer, unassigned; (-)) [listing 2 of 2 here], the inhibition on Tubulin (Bos taurus) stood at 22%.
In the case of `CCCCC1Cc2cc(O)ccc2-c2c(/C=N/Cc3ccccc3)c3ccc(O)cc3n21` (stereo unspecified), the IC50 with MDA-MB-231 [1] came to 2.1 µM; in the assay on MCF7, 0.26 µM.
`CCCCC1Cc2cc(OC)ccc2-c2c(/C=N/O)c3ccc(OC)cc3n21` (stereo unspecified) yielded an IC50 with MDA-MB-231 [1] of over 10 µM.
The same measure, in the same setting: to `CCCCC1Cc2cc(OC)ccc2-c2c(C(C)=O)c3ccc(OC)cc3n21` (stereo unspecified) belongs over 10 µM; to `CCCCC1Cc2cc(OC)ccc2-c2c(C=O)c3ccc(OC)cc3n21` (stereo unspecified), 8.7 µM.
Compound `CCCCC1Cc2cc(O)ccc2-c2c(C#N)c3ccc(O)cc3n21` (stereo unspecified) returned an inhibition in [4] of 48%. Moreover, the IC50 at Tubulin [2] was determined as 13 µM; with MDA-MB-231 [5] it was 0.3 µM; in the assay with MCF7, 0.54 µM.
The compound `COc1cc2c(cc1O)CC[C@@H]1[C@@H]2CC[C@]2(C)[C@@H](O)CC[C@@H]12` [2-METHOXYESTRADIOL] had an inhibition in assay [4] of 44%. The IC50 was found to be 60 µM on Tubulin [3], 12 µM against Tubulin [6], 5 µM with MDA-MB-231 [7] and 0.25 µM in the assay on MDA-MB-231 [8].
As to `CCCCC1Cc2cc(O)ccc2-c2c(C=O)c3ccc(O)cc3n21` (stereo unspecified), the concentration for half-maximal inhibition (IC50) in the assay on MDA-MB-231 [1] was determined as 1.4 µM; in the assay on MCF7, 0.22 µM.
Take `CCCCC1Cc2cc(OC)ccc2-c2c(C=O)c3cc(OC)ccc3n21` (stereo unspecified): the IC50 with MDA-MB-231 [1] was over 10 µM.
`CCCCC1Cc2cc(O)ccc2-c2c(C#N)c3cc(O)c(O)cc3n21` (stereo unspecified): in [4], the inhibition turned out to be 54%. Further, the figures for the concentration for half-maximal inhibition (IC50) against Tubulin [2], in the assay on MDA-MB-231 [1] and with MCF7 were 25 µM, 3.4 µM and 2.7 µM, respectively.
In the assay on MDA-MB-231 [1], `CCCC1Cc2cc(OC)ccc2-c2c(C=O)c3ccc(OC)cc3n21` (stereo unspecified) had an IC50 of over 10 µM.
Compound `CCCCC1Cc2cc(OC)ccc2-c2c(C=O)c3cc(OC)c(OC)cc3n21` (stereo unspecified) came in with an IC50 with MDA-MB-231 [1] of 9 µM.
For `CC/C(=C(\c1ccccc1)c1ccc(OCCN(C)C)cc1)c1ccccc1` [TAMOXIFEN], in the assay with MCF7, half-maximal inhibition (IC50) required 0.15 µM.
As to `CCCC1Cc2cc(O)ccc2-c2c(C=O)c3ccc(O)cc3n21` (single isomer, unassigned; (-)) [listing 1 of 2 here], the inhibition at Tubulin (Bos taurus) was determined as 27%.
For the compound `CCCCC1Cc2cc(O)ccc2-c2c(C=O)c3cc(O)c(O)cc3n21` (stereo unspecified), the IC50 against Tubulin [2] was 19 µM; in the assay with MDA-MB-231 [1], 3.2 µM; in the assay with MCF7 it was over 10 µM.
In turn, `CCCCC1Cc2cc(OC)ccc2-c2c(C#N)c3ccc(OC)cc3n21` (stereo unspecified) displayed a concentration for half-maximal inhibition (IC50) in the assay on MDA-MB-231 [1] of 3.1 µM.
`CCCCC1Cc2cc(O)ccc2-c2c(C=O)c3ccc(O)cc3n21` (stereo in doubt; (+)-6c) [listing 1 of 2 here] came in with an IC50 on Tubulin [3] of 3.1 µM.
On to `CCCCC1Cc2cc(O)ccc2-c2c(C=O)c3ccc(O)cc3n21` (stereo in doubt; (+)-6c) [listing 2 of 2 here], for which, on Tubulin (Bos taurus), the inhibition amounted to 69%.
`CCCCC1Cc2cc(O)ccc2-c2cc3cc(O)c(O)cc3n21` (stereo unspecified): the half-maximal inhibitory concentration (IC50) in the assay with MDA-MB-231 [1] and with MCF7 was over 10 µM throughout.
With `CCCC1Cc2cc(O)ccc2-c2c(C=O)c3ccc(O)cc3n21` (single isomer, unassigned; (+)) [listing 1 of 2 here], the IC50 against Tubulin [3] is 11 µM.
The compound `CCCC1Cc2cc(O)ccc2-c2c(C=O)c3ccc(O)cc3n21` (single isomer, unassigned; (+)) [listing 2 of 2 here] returned an inhibition at Tubulin (Bos taurus) of 53%.
Turning to `CCCCC1Cc2cc(OC)ccc2-c2cc3cc(OC)c(OC)cc3n21` (stereo unspecified), in the assay on MDA-MB-231 [1], the IC50 is over 10 µM.
For the compound `CCCC1Cc2cc(O)ccc2-c2c(C=O)c3ccc(O)cc3n21` (single isomer, unassigned; (-)) [listing 2 of 2 here], on Tubulin [3], the IC50 is over 70 µM.
Compound `COc1cc([C@@H]2c3cc4c(cc3[C@H](O)[C@H]3COC(=O)[C@H]23)OCO4)cc(OC)c1OC` [PODOFILOX] registered a concentration for half-maximal inhibition (IC50) in the assay with MDA-MB-231 [1] of 0.026 µM.
Regarding `CCCCC1Cc2cc(OC)ccc2-c2c(/C=N/C)c3ccc(OC)cc3n21` (stereo unspecified), in the assay on MDA-MB-231 [1], the IC50 amounted to 7.8 µM.
Regarding `CCCCC1Cc2cc(O)ccc2-c2c(C(C)=O)c3ccc(O)cc3n21` (stereo unspecified), the 50% inhibitory concentration (IC50) in the assay with MDA-MB-231 [1] was 2.2 µM; in the assay with MCF7, 2.5 µM.
Compound `CCCCC1Cc2cc(OC)ccc2-c2c(CNCc3ccccc3)c3ccc(OC)cc3n21` (stereo unspecified) gave a half-inhibitory concentration (IC50) in the assay with MDA-MB-231 [1] of 7 µM.
Turning to `CCCC1Cc2cc(O)ccc2-c2c(C=O)c3ccc(O)cc3n21` (stereo unspecified), the IC50 in the assay on MDA-MB-231 [1] was 0.3 µM; in the assay with MCF7, 0.29 µM.
Regarding `COc1cc2c(c(OC)c1OC)-c1ccc(OC)c(=O)cc1[C@@H](NC(C)=O)CC2` [COLCHICINE], in the assay on MDA-MB-231 [1], the IC50 came out at 0.03 µM.
